Screening results from PubChem.
This is a sample that favours compounds with a hit; in the whole collection about 8.4% have one here.
Cav32 inh = human Cav3.2 channel inhibition, primary screen | Cav3.2-expressing cells, Fluo-4 calcium fluorescence FDSS; stronger effect = lower value | 100,000 compounds, 4% hits | B-score at 10 µM | O95180;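 active = single-dose well whose peak fluorescence ratio is a statistical outlier from its plate by either plate-standardised score or position-corrected B-score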
E coli WT exp = growth inhibitors of E. coli BW25113 wild type. OD600 absorbance. growth inhibition, % at 100 µM. 98,000 compounds, 0.15% hits. AID 710;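 active = growth inhibition above about 50% at one test dose, limit read from the data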;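 note: growth measured after 20 h incubation at 37 °C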
Ecoli tolC = E. coli tolC mutant growth inhibition. E. coli BW25113 tolC mutant growth, OD615. growth inhibition, % at 10 µM (by protocol). 65,000 compounds, 2.2% hits. AID 573;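 active = growth inhibition at or above a cutoff equal to the mean over every tested compound plus 3 SD, cut at about 60% in these data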;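 note: growth measured after 20 h incubation at 37 °C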
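System: E. coli ΔtolC::kan strain BW25113; Buffer or medium: LB broth supplemented with 50 µg/mL kanamycin; Compound: 10 µM final, single dose; Incubation: bacterial growth with compound for 20 h at 37 °C; Signal: A615 absorbance measurement; Evaluation: growth inhibition in percent.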
PostGolgi yeast = growth inhibition of a yeast mutant, post-Golgi transport screen; AID 739; post-Golgi transport phenotypic cell assay; 98,000 compounds, 0.9% hits; inhibition, % at 10 µM;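 note: yeast cells grown in 1536-well plates; yeast grown about 18 h at 30C before absorbance read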
PostGolgi ctrl = growth of the yeast control strain, post-Golgi counter-screen; 98,000 compounds, 5% hits; efflux-deficient yeast background strain, growth absorbance A615, 16 h; inhibition, % at 10 µM
Active calls of the source: *; . = not tested or not shown. Cut-off read from the data, not from the text of the source, unless noted: active = inhibition above about 30%; inactive = the rest.

SMILES | Cav32 inh | E coli WT exp | Ecoli tolC | PostGolgi yeast | PostGolgi ctrl
COC(=O)C1C(O)=CC(=O)CC1C (configuration not stated) | 0.026 | . | . | . | .
Cc1ccc(-n2c(C)cc(/C=N/NC(=O)CN(c3ccc(C)cc3C)S(C)(=O)=O)c2C)cc1 | -8.4* | 2 | . | 8 | 1
CCOC(=O)C1CCCN(C(=O)C2c3ccccc3Oc3ccccc32)C1 (configuration not stated) | -5.8* | 5 | 18 | -1 | 16
Cc1cc(=O)[nH]c(SCC(=O)Nc2nc(-c3ccccc3)cs2)n1 | . | -2 | 69* | 5 | 25
COc1ccccc1NC(=O)CN1C(=O)NC(CC(C)C)C1=O (configuration not stated) | 0.47 | -1 | -10 | 4 | 48*
CCCNC(=O)c1cc(S(=O)(=O)N2CCc3ccccc32)ccc1F | 0.93 | -16 | -1 | -6 | -4
N=c1c(C(=O)NCc2ccco2)cc2c(=O)n3ccccc3nc2n1Cc1ccc(Cl)cc1 | -2.1 | -9 | 48 | 11 | 35*
COc1cc(CNC2CCCC2)cc(OC)c1OC | 0.12 | 7 | . | 21 | -6
CC(=O)N(CCO)Cc1cc2cc(C)cc(C)c2[nH]c1=O | 0.3 | -6 | -2 | -15 | 12
C=CCn1c(-c2ccc(C)cc2)nc2ccccc21 | -2.5 | 1 | . | 4 | 18
Nc1c(C(=O)Nc2ccc(F)cc2)sc2nc(-c3ccco3)ccc12 | -1 | -18 | 23 | -2 | 40*
Cc1nn(-c2nc3ccccc3[nH]2)c(N)c1-c1ccccc1 | -2.5 | . | 76* | . | .
CC1CN(c2oc(COc3ccc(Cl)cc3Cl)nc2C#N)CC(C)O1 (configuration not stated) | -4.7* | -12 | 81* | -3 | 27
CC1CCN(C(=O)/C(=C/c2ccccc2Cl)c2ccccc2)CC1 | -9.1* | 7 | . | 1 | 19
CCCN(CCC)C(=O)CC(c1ccccc1)c1cc(Br)ccc1O (configuration not stated) | -3 | -12 | . | -5 | 47*
c1ccc(N2CCN(c3nc(NCc4ccco4)c4ccccc4n3)CC2)cc1 | -2 | -3 | 3 | 9 | 6
Cc1ccc(S(=O)(=O)N2CCOCC2)cc1C(=O)N1c2ccccc2Sc2ccccc21 | -4.2* | -3 | . | 22 | 19
c1ccc(CCn2c(C3CC3)nc3ccccc32)cc1 | -0.31 | 8 | . | 3 | 1
O=C(Cn1cnc2ccccc2c1=O)N(Cc1ccco1)c1ccc(O)cc1 | 0.41 | 8 | 5 | 2 | 8
Cc1ccc(C(=O)C(OC(=O)CNC(=O)c2ccc(Cl)cc2)c2ccccc2)cc1 (configuration not stated) | -7.1* | -12 | . | 0 | -5
CCOC(=O)c1sc(NC(=O)C(CC)Sc2nc3ccccc3[nH]2)nc1C (configuration not stated) | 0.14 | . | . | . | .
Cc1nn(C(C)(C)C)c(OC(=O)c2ccc3c(c2)OCO3)c1S(=O)(=O)c1ccccc1 | -2.8 | -11 | 16 | 4 | 37*
CCOc1cc2nc(-c3ccc(OC)c(OC)c3)nc(N3CCOCC3)c2cc1OC | -6* | -2 | 2 | 5 | 18
O=C(NCc1ccc2c(c1)OCO2)c1ccc(-n2cnnn2)cc1 | 0.19 | 9 | -20 | 41* | 1
N#CC1=C(N)NC(SCc2ccccc2)=C(C#N)C12CCCCC2 | . | 16 | 62* | 103* | 91*
SMILES | Cav32 inh | E coli WT exp | Ecoli tolC | PostGolgi yeast | PostGolgi ctrl
Cc1nn(-c2nc3ccccc3s2)c(N)c1-c1ccccc1 | -0.42 | 1 | -2 | -2 | 3
O=C(OCc1nc2ccccc2s1)c1cccs1 | -5.2* | 9 | 33 | -1 | 14
COc1cc(OC)cc(-c2nnc(SCC(=O)N3CCCC3)o2)c1 | 1.3 | 7 | 8 | 5 | 35*
COc1ccc(-c2ccc(C#N)c(SCC(=O)OCc3ccccc3)n2)cc1OC | -0.43 | -14 | . | 0 | 20
COC(=O)C(=Cc1ccc(OCc2ccc([N+](=O)[O-])cc2)c(OC)c1)C(=O)OC | 2.3 | -5 | . | -5 | 12
Nc1cc(-c2ccccc2)nn1Cc1ccc(Cl)cc1 | -5.8* | 4 | . | 0 | 4
O=C(CSc1nc2ccccc2c(=O)n1Cc1ccco1)N1CCCCCC1 | -2.4 | -15 | 4 | 2 | 27
Cc1cc(C)n(-c2ccc(C(=O)NC(C)C)cc2)n1 | 0.27 | 3 | -11 | 9 | 5
CCCCS(=O)(=O)NC1=NCN(CCOC(=O)c2ccccc2)CN1 | 0.53 | . | -4 | . | .
COCCCn1c(SCc2nnc(-c3ccccc3)o2)nc2sc3c(c2c1=O)CCC3 | -2.5 | -4 | . | 63* | 100*
O=C(COn1nnc2ccc(C(F)(F)F)cc21)Nc1nnc(-c2ccccc2)o1 | -0.44 | -5 | 100* | 0 | -1
Clc1ccc(OCc2nc(-c3ccncc3)no2)c(Br)c1 | . | 19 | 27 | 46* | 79*
CC1C(c2ccccc2)N(C)C(c2ccccc2)CC1(O)c1ccccc1 (configuration not stated) | -6.8* | 0 | . | 9 | 16
CC(=NC1CC1)c1c(-c2ccccc2)[nH]n(-c2nc3ccccc3s2)c1=O | 0.37 | -8 | . | -4 | 36*
CCN(CC)S(=O)(=O)c1ccc2oc(C(=O)NCCCN3CCOCC3)c(C)c2c1 | 0.91 | 2 | . | 5 | 7
CC(C)N(Cc1nc(-c2ccc(Cl)cc2)no1)C(=O)CCC1CCCC1 | -1 | 4 | 72* | 3 | 35*
O=C(CCSc1nc(-c2ccc3c(c2)OCO3)cc(C(F)(F)F)n1)NCc1ccco1 | -0.082 | -1 | 4 | -1 | 13
O=C(OCc1cc2ccccc2[nH]c1=O)C1CCCCC1 | -0.98 | 1 | 16 | 30* | 13
OCCn1c(SCCOc2ccccc2F)nc2ccccc21 | -1.2 | -1 | -3 | 5 | 41*
COc1ccc(C(NC(=O)CNC(C)=O)C(=O)Nc2ccc3c(c2)OCCO3)cc1 (configuration not stated) | 1.8 | 3 | -23 | -3 | 1
CCCCSc1nc2sc3c(c2c(=O)[nH]1)CCC3 | 0.061 | -1 | . | -8 | 1
O=C(NCc1cccnc1)/C(=C/c1ccc(-c2cccc(Cl)c2)o1)S(=O)(=O)c1ccccc1 | 0.89 | -11 | . | 11 | 37*
CCCC(C)C(=O)Nc1ccccc1C(=O)OCC (configuration not stated) | -0.072 | 10 | . | 20 | 10
